Bioassay records: PubChem, several laboratories
VIM-2 inh: VIM-2 metallo-beta-lactamase inhibitors, primary screen, biochemical, epi-absorbance readout, Pseudomonas aeruginosa enzyme; actives 0.89% (n = 290,000); purified VIM-2, nitrocefin hydrolysis, epi-absorbance fluorescence; inhibition, % at 5.6 µM; AID 1527, 2009;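 active = inhibition above the mean of all tested compounds plus 3 SD, cutoff set per screening run, cut at about 7.5% in these data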;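 also: red hydrolysis product quenches plate fluorescence so inhibitors raise well fluorescence; 0% = enzyme with DMSO and 100% = DMSO without enzyme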
CHT allo act: CHT positive allosteric modulators, primary screen, cell-based, membrane potential dye, choline EC20; CHT-expressing cells; active compounds read high; LV-AA mutant CHT in HEK293 cells; B-score at 10 µM; High affinity choline transporter 1 (Homo sapiens), Q9GZV3; actives 0.49% (n = 310,000);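 active = initial fluorescence not abnormally high and integrated response B-score, plate-corrected, over 3 SD above library mean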
Target sequence (Q9GZV3 whole entry, looked up): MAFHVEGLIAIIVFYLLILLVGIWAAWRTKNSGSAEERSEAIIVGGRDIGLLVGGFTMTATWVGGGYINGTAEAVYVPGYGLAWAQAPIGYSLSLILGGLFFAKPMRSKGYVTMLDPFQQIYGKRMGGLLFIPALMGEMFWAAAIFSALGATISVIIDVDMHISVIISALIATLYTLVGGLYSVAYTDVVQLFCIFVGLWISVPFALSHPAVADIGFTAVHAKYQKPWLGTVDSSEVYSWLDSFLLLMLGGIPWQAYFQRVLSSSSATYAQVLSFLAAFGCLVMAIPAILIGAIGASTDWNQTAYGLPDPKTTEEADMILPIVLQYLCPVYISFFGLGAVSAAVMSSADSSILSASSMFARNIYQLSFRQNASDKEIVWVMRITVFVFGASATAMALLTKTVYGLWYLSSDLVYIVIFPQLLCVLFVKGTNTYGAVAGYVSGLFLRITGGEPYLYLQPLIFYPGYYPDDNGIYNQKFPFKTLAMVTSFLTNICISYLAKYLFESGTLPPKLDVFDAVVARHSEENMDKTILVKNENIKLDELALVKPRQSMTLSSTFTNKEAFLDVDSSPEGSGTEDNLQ
ANO1 block: TMEM16A chloride channel inhibitors, primary screen, cell-based, HTS. Anoctamin-1 (Mus musculus), Q8BHY3. HEK293 TMEM16A/YFP iodide influx fluorescence, ionomycin. normalized B-score (activity score, 25-100; higher = stronger inhibition) at 10 µM. actives 1.2% (n = 310,000). AID 588511, 2011;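 active = ratio plate-corrected score three or more library SD toward inhibition, starting fluorescence score within five deviations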;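 also: score derived from kinetic fluorescence span divided by baseline fluorescence per well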
CHT inh: inhibitors of human choline transporter CHT; High affinity choline transporter 1 (Homo sapiens), Q9GZV3; CHT-expressing cells, membrane potential dye, choline response; active compounds read low; B-score at 10 µM; actives 0.86% (n = 310,000); AID 488975, 2010;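 active = B-score over 3 SD under the library average, and starting fluorescence ratio not unusually high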;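 also: choline stimulus applied at its EC90 after an EC20 pre-addition; B-score computed on integrated fluorescence ratio after choline addition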
IMP-1 inhibitor: IMP-1 metallo-beta-lactamase inhibitors, primary screen, biochemical, epi-absorbance readout, Pseudomonas aeruginosa enzyme. metallo-beta-lactamase IMP-1 (Pseudomonas aeruginosa). purified IMP-1, nitrocefin hydrolysis, epi-absorbance fluorescence. inhibition, % at 5.6 µM. actives 0.45% (n = 290,000);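 active = inhibition above the mean plus 3 SD of all compounds in the same screening run, cut at about 4.5% in these data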;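 also: 0% = IMP-1 with DMSO and 100% = DMSO wells lacking enzyme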
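Material – recombinant IMP-1 enzyme, purified · Amount – IMP-1 0.2 nM before substrate addition · Medium – HEPES buffer pH 7.1 with ZnSO4 and Brij 35 · Timing – 25 °C, 15 min preincubation, 25 min reaction · Measured by – plate fluorescence quenching by hydrolysis product, ex 480/em 530 nm · Read-out – percent enzyme inhibition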
TMEM16A act: TMEM16A chloride channel activators or potentiators, primary screen, cell-based, HTS | Anoctamin-1 (Mus musculus), Q8BHY3 | HEK293 TMEM16A/YFP-H148Q/I152L, iodide quench fluorescence; active compounds read low | B-score at 10 µM | actives 0.3% (n = 340,000) | AID 623877, 2012;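 active = fluorescence-ratio B-score plate-corrected deviation score at least 3 library SD below zero, with starting fluorescence score within 5 deviations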;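 also: channel opened by trigger with iodide after compound preincubation; score built on the fluorescence ratio of max minus min over baseline; more negative score means more quench and so TMEM16A activation or potentiation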
CHT act confirm: CHT activators, confirmation, cell-based, membrane potential dye, duplicate | shares compounds with CHT allo act | CHT-expressing cells, membrane potential dye fluorescence (FDSS); % of choline EC20–EC90 response window; HEK293 expressing CHT LV-AA mutant; choline added at its EC20 | activation, % at 10 µM | actives 91% (n = 2,500) | AID 504833, 2011;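 active = primary screen active, with duplicate mean activation above negative control mean plus 3 SD, cut at about 11% in these data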
HEK293 MP dye: membrane potential response in parental HEK293 cells, counter-screen for CHT activator project, cell-based, membrane potential dye. shares compounds with CHT allo act. membrane potential dye fluorescence (FDSS); measured after EC20 choline addition. ratio readout change at 10 µM, hits read low. actives 62% (n = 2,500). AID 623908, 2012;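 active = duplicate-averaged ratio beyond 3 SD from buffer wells, up or down, though filed actives are nearly all decreases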
* = called active by the depositor; i = inactive; . = no result shown. In the library only some 3.4% were active in any assay of this set; here they are far more common.

SMILES	VIM-2 inh	CHT allo act	ANO1 block	CHT inh	IMP-1 inhibitor	TMEM16A act	CHT act confirm	HEK293 MP dye
CC[N+](CC)(CC#Cc1ccccc1)CC#Cc1ccccc1	-1	7.7*	i	i	-3	i	49*	i
Cc1sc2ncnc(NCc3ccccc3)c2c1C	-1	i	i	i	-3	i	.	.
COc1ccc(-n2cc(CNCCCN3CCCC3=O)c(-c3ccccc3Cl)n2)cc1	-1	6.3*	i	i	-1	i	19*	i
N=c1n(CCN2CCCCC2)c2ccccc2n1CC(O)c1ccco1 (configuration not stated)	0	i	i	i	-1	i	.	.
N#CC1(NC(=O)COc2cccnc2[N+](=O)[O-])CCCCC1	.	.	.	.	.	i	.	.
O=C(NCCC1=CCCCC1)c1ccc(Cl)c(S(=O)(=O)N2CCOCC2)c1	-2	i	i	i	-5	i	.	.
CCCc1nc2c(C)ccc(C)c2c(N)c1CC	1	i	i	i	-2	i	55*	-52*
CN(C)C(/C=C/Nc1ccc([N+](=O)[O-])cc1)=C(C#N)C#N	-5	7.1*	i	i	-4	i	30*	-55*
CCN(CC)S(=O)(=O)c1ccc(Cl)c(C(=O)N2CCc3ccccc32)c1	-6	i	i	i	2	i	.	.
CCN(CC)C(=O)C1CCN(Cc2cn(C)nc2-c2ccc(Oc3ccccc3)cc2)CC1	0	i	i	i	1	i	1	i
CCC1CCCCN1CCCNC(=O)c1ccc2c(c1)c(C)c(C)n2CC (configuration not stated)	1	i	i	i	-3	i	.	.
CN(C)c1ccc2c3c(ccc(N(C)C)c13)C(=O)OC2	-1	7.3*	i	i	-2	i	80*	-96*
Cc1ccc(C(=O)c2c3ccc([N+](=O)[O-])cc3[n+]([O-])n2CCCN)cc1	.	6.5*	i	i	.	i	34*	-40*
COc1ccc(Cn2c(=O)[nH]c3cc(C(=O)Nc4ccccc4C)ccc32)cc1	-1	i	i	i	-3	i	.	.
CN1CCc2c(sc(NC(=O)c3ccc(S(=O)(=O)N4CCOCC4)cc3)c2C(N)=O)C1	-1	6.6*	i	i	-2	i	67*	-63*
COc1ncccc1-c1nnn(-c2ccc(Cl)nc2)n1	-3	i	i	i	-1	i	48*	-41*
Clc1ccc(OCCCCCN2CCCC2)c(Br)c1	1	i	i	i	-4	i	.	.
COc1ccc(-c2c(C(C)=O)c(C)nc3sc4c(=N)n(N)cnc4c23)cc1	2	6.7*	i	i	-3	i	41*	-38*
CC(C)C[C@@H](COc1ccccc1)N1CCN(Cc2ccccc2)CCC1=O	0	6.3*	i	i	-2	i	16*	i
CC(C)(C)c1ccc(C(=O)N2CCC(=O)N(C(COCc3ccccc3)Cc3ccccc3)CC2)cc1 (configuration not stated)	-2	i	i	i	0	i	3	i
CCCCNC(=O)CCC(=O)Nc1ccc2nc(N3CCC(C)CC3)cc(C)c2c1	-5	i	i	i	-1	i	38*	-35*
O=C1c2ccccc2N2C(=O)c3ccccc3C2N1Cc1ccccc1 (configuration not stated)	0	i	i	i	-3	i	26*	i
Cc1ccc(F)c(NC(=O)c2ccc(Cn3cc(Cl)cn3)cc2)c1	-2	i	i	i	-1	i	.	.
CCc1ccc(Nc2n[n+](-c3ccccc3)c(-c3cc(OC)c(OC)cc3Br)s2)cc1	-4	i	i	i	-3	i	.	.
COc1cc2c(cc1OC)/C(=C/C(=O)c1ccc(OC)c([N+](=O)[O-])c1)NCC2	1	i	i	i	-1	i	.	.
SMILES	VIM-2 inh	CHT allo act	ANO1 block	CHT inh	IMP-1 inhibitor	TMEM16A act	CHT act confirm	HEK293 MP dye
Cc1cccc(Cc2ncc(C(F)(F)F)cc2Cl)c1	-3	i	i	i	-2	i	.	.
COc1ccc(CCNC(=O)C(=O)NCC2OCCN2S(=O)(=O)c2cccs2)cc1 (configuration not stated)	-1	i	i	i	0	i	.	.
NNC(=O)c1ccc(COCC(F)(F)F)cc1	-1	i	i	i	-3	i	-6	i
COc1ccc(-c2c3c(=O)n(C)c(=O)n(C)c3cn2C2CCCCC2)cc1	-3	6.8*	i	i	0	i	23*	i
Cc1ccc(NC(=O)CN2C(=O)N/C(=C\c3ccco3)C2=O)cc1	.	.	.	.	.	i	.	.
O=C(COC(=O)c1ccc(O)cc1O)NC(=O)Cc1ccccc1	.	.	.	.	.	i	.	.
Cc1ccc(S(=O)(=O)NCc2ccccn2)cc1C	-1	i	i	i	-2	i	.	.
CNC(=O)N(O)C1N(/N=C/c2c(F)cccc2Cl)C(=S)SC1(C)C (configuration not stated)	0	i	i	i	-1	i	.	.
COC(=O)c1ccc(N2CCN(C)CC2)c(NC(=O)COc2ccc(OC)cc2)c1	1	9.2*	i	i	-1	i	69*	-65*
CCCCN(Cc1ccco1)C(=O)C1CCCN(c2ncnc3c2nc2n3CCCCC2)C1 (configuration not stated)	-2	i	i	i	-5	i	18*	i
CCOc1ccc(NS(=O)(=O)c2cc(C(=O)N(CC)CC(=O)NCc3cccs3)ccc2C)cc1	.	i	i	i	.	i	.	.
Nc1nonc1C(=O)NCCNCc1ccccc1OCc1ccccc1F	-2	6.3*	i	i	-5	i	16*	i
CCN(CC)CCNc1nc2c(c(=O)[nH]c(=O)n2C)n1CC(O)COc1ccc(Cl)cc1Cl (configuration not stated)	-2	9.5*	i	i	-4	i	53*	-53*
Cc1c(C(=O)N/N=C/c2cccnc2)nnn1-c1nonc1N	0	i	i	i	0	i	31*	-45*
COc1ccc2c(c1)CCCN2C(N)=Nc1ccc(Cl)cc1	-3	6.3*	i	i	-3	i	16*	i
